Measurements taken from PMC3397176 (Journal of Medicinal Chemistry, 2012).
Where “and” joins values, the source holds several entries; their conditions need not be identical. Equal entries are not always repeated.

Tests used:
[1] = target: Bcl-2 (Homo sapiens, UniProt P10415); experiment: FP-based competitive binding assay, Bcl-2
[2] = Aqueous solubility; type: physicochemical
[3] = target: Bcl-xL (Homo sapiens, UniProt Q07817); experiment: FP-based competitive binding assay, Bcl-xL; details: Bcl-2 and Bcl-xL
[4] = test system: cleavage of PARP and caspase-3 in the H146 cell line; experiment: Western blotting of PARP and caspase-3 cleavage, H146; type: cell-based, Human; details: H146, 24 h, as low as
How it was run: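 H146 cells (RPMI-1640, 10% FBS) treated with test compound for 24 h, then lysed on ice for 20 min in RIPA buffer (PBS, 1% NP40, 0.5% Na-deoxycholate, 0.1% SDS) with […] and protease inhibitors. Cleared lysates were protein-quantified, run on 4–20% SDS-PAGE and transferred to PVDF. Blots were blocked in 5% milk and probed with rabbit anti-PARP, anti-caspase-3 and anti-GAPDH, then HRP secondary and chemiluminescence.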

[5] = test system: H146 cancer cell line; experiment: Cell death assay; type: cell-based, Human; details: H146, 24 h, trypan blue
How it was run: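 Human small cell lung cancer H146 cells from ATCC, grown in RPMI-1640 with 10% FBS, exposed to test compound for 24 h. Cells then collected and stained with trypan blue. Blue-stained or morphologically unhealthy cells were scored as dead, with at least 100 cells counted per sample.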

[6] = test system: H146 small-cell lung cancer cell line; experiment: Cell growth assay; type: cell-based, Human; details: H146 and H1417

Sequence of Bcl-2 (P10415 whole entry): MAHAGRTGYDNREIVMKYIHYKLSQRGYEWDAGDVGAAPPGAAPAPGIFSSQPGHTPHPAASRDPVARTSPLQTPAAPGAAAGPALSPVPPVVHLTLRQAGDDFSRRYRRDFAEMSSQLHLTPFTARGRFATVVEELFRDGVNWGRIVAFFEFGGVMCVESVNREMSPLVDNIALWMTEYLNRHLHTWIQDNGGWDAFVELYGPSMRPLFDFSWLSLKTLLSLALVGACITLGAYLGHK
Sequence of Bcl-xL (Q07817 whole entry): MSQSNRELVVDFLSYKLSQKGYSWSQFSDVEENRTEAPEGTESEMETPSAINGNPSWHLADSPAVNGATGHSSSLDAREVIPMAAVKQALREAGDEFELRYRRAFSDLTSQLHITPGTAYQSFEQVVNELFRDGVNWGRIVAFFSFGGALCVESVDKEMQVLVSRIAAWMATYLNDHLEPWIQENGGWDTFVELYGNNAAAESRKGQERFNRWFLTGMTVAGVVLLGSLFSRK

For `CN(C)CC[C@H](CSc1ccccc1)Nc1ccc(S(=O)(=O)Nc2ccc(N3CCN(c4ccc(-c5c(-c6ccc(Cl)cc6)cn(CC[C@H](O)CO)c5C(=O)NCCCN5CCN(C)CC5)cc4)CC3)cc2)cc1[N+](=O)[O-]` [Compound 12, 4-(4-Chlorophenyl)-1-((S)-3,4-dihydroxybutyl)-3-(4-(4-(4-(4-(((R)-4-(dimethylamino)-1-(phenylthio)butan-2-yl)amino)-3-nitrophenylsulfonamido)phenyl)piperazin-1-yl)phenyl)-N-(3-(4-methylpiperazin-1-yl)propyl)-1H-pyrrole-2-carboxamide], the “times less potent than 7 in binding to Bcl-2” value [1] was greater than 10.
For `CN1CCN(CCCNC(=O)c2c(-c3ccccc3)c(-c3ccc(Cl)cc3)cn2CC[C@H](O)CO)CC1` [Compound 4, (S)-4-(4-chlorophenyl)-1-(3,4-dihydroxybutyl)-N-(3-(4-methylpiperazin-1-yl)propyl)-3-phenyl-1H-pyrrole-2-carboxamide], the aqueous solubility [2] was “excellent aqueous solubility”.
With `CN(C)CCC(CSc1ccccc1)Nc1ccc(S(=O)(=O)NC(=O)c2ccc(N3CCN(c4cccc(-c5c(-c6ccc(Cl)cc6)cn(CC[C@H](O)CO)c5C(=O)NCCCN5CCN(C)CC5)c4)CC3)cc2)cc1[N+](=O)[O-]` (stereo in doubt) [Compound 6, 4-(4-Chlorophenyl)-1-((S)-3,4-dihydroxybutyl)-3-(3-(4-(4-(((4-(((S)-4-(dimethylamino)-1-(phenylthio)butan-2-yl)amino)-3-nitrophenyl)sulfonyl)carbamoyl)phenyl)piperazin-1-yl)phenyl)-N-(3-(4-methylpiperazin-1-yl)propyl)-1H-pyrrole-2-carboxamide] the “times more potent than either 4 or 5 in binding” value [3] was > 10,000.
With `CN(C)CC[C@H](CSc1ccccc1)Nc1ccc(S(=O)(=O)Nc2ccc(NCCNc3cccc(-c4c(-c5ccc(Cl)cc5)cn(CC[C@H](O)CO)c4C(=O)NCCCN4CCN(C)CC4)c3)cc2)cc1[N+](=O)[O-]` [Compound 11, 4-(4-Chlorophenyl)-1-((S)-3,4-dihydroxybutyl)-3-(3-((2-((4-(4-(((R)-4-(dimethylamino)-1-(phenylthio)butan-2-yl)amino)-3-nitrophenylsulfonamido)phenyl)amino)ethyl)amino)phenyl)-N-(3-(4-methylpiperazin-1-yl)propyl)-1H-pyrrole-2-carboxamide] the “times less potent than 7 in binding” value ([1]; Bcl-2/Bcl-xL, protein not specified) was “at least 10”.
In the case of `CCc1c(-c2ccc(Cl)cc2)c(-c2cccc(N3CCN(c4ccc(NS(=O)(=O)c5ccc(N[C@H](CCN(C)C)CSc6ccccc6)c([N+](=O)[O-])c5)cc4)CC3)c2)c(C(=O)O)n1C` [Compound 21, (R)-4-(4-Chlorophenyl)-3-(3-(4-(4-(4-((4-(dimethylamino)-1-(phenylthio)butan-2-yl)amino)-3-nitrophenylsulfonamido)phenyl)piperazin-1-yl)phenyl)-5-ethyl-1-methyl-1H-pyrrole-2-carboxylic acid], the “concentration inducing cleavage of PARP and caspase-3” value [4] is reported as 100 nM, the cell death induction [5] is reported as “effectively induce cell death in a dose-dependent manner” and the “concentration inducing substantial/robust cell death” value [5] is reported as 30 to 100 nM and 30 nM.
In the case of `CN(C)CC[C@H](CSc1ccccc1)Nc1ccc(S(=O)(=O)Nc2ccc(N3CCN(Cc4ccccc4-c4ccc(Cl)cc4)CC3)cc2)cc1[N+](=O)[O-]` [Compound 13, (R)-N-(4-(4-((4'-Chloro-[1,1'-biphenyl]-2-yl)methyl)piperazin-1-yl)phenyl)-4-((4-(dimethylamino)-1-(phenylthio)butan-2-yl)amino)-3-nitrobenzenesulfonamide], the “affinity times weaker than that of 1” value ([1]; Bcl-2 and Bcl-xL) is reported as greater than 10.
With `CN(C)CC[C@H](CSc1ccccc1)Nc1ccc(S(=O)(=O)Nc2ccc(N3CCN(c4cccc(-c5c(-c6ccc(Cl)cc6)cn(C)c5C(=O)NCCCN5CCN(C)CC5)c4)CC3)cc2)cc1[N+](=O)[O-]` [Compound 16, (R)-4-(4-Chlorophenyl)-3-(3-(4-(4-(4-((4-(dimethylamino)-1-(phenylthio)butan-2-yl)amino)-3-nitrophenylsulfonamido)phenyl)piperazin-1-yl)phenyl)-1-methyl-N-(3-(4-methylpiperazin-1-yl)propyl)-1H-pyrrole-2-carboxamide] the “times more potent than 7 in cell growth inhibition” value [6] was 3–5.
In the case of `CN(C)CC[C@H](CSc1ccccc1)Nc1ccc(S(=O)(=O)Nc2ccc(N3CCN(c4cccc(-c5c(-c6ccc(Cl)cc6)cn(C)c5C(=O)O)c4)CC3)cc2)cc1[N+](=O)[O-]` [Compound 20, (R)-4-(4-Chlorophenyl)-3-(3-(4-(4-(4-((4-(dimethylamino)-1-(phenylthio)butan-2-yl)amino)-3-nitrophenylsulfonamido)phenyl)piperazin-1-yl)phenyl)-1-methyl-1H-pyrrole-2-carboxylic acid], the cell death induction [5] is reported as “effectively induce cell death in a dose-dependent manner”.
With `CCOC(=O)c1c(-c2cccc(N3CCN(c4ccc(NS(=O)(=O)c5ccc(N[C@H](CCN(C)C)CSc6ccccc6)c([N+](=O)[O-])c5)cc4)CC3)c2)c(-c2ccc(Cl)cc2)cn1C` [Compound 19, (R)-Ethyl 4-(4-chlorophenyl)-3-(3-(4-(4-(4-((4-(dimethylamino)-1-(phenylthio)butan-2-yl)-amino)-3-nitrophenylsulfonamido)phenyl)piperazin-1-yl)phenyl)-1-methyl-1H-pyrrole-2-carboxylate] the “times less potent than 17 in binding to Bcl-2” value [1] was 10 and the “times less potent than 17 in cell growth inhibition” value [6] was 10.
